Measurements reported in ChEMBL document CHEMBL4265981, “Design, synthesis, and biological evaluation of novel pan agonists of FFA1, PPARγ and PPARδ” (Eur J Med Chem, 2018).

Legend:
[1] = target: T1, Peroxisome proliferator-activated receptor gamma (Homo sapiens, UniProt P37231); assay: Agonist activity at human GAL4 fused PPARgamma-LBD expressed in HEK293 cells after 18 hrs by luciferase reporter gene assay; assay type: cell-based
T1 sequence (P37231 whole entry): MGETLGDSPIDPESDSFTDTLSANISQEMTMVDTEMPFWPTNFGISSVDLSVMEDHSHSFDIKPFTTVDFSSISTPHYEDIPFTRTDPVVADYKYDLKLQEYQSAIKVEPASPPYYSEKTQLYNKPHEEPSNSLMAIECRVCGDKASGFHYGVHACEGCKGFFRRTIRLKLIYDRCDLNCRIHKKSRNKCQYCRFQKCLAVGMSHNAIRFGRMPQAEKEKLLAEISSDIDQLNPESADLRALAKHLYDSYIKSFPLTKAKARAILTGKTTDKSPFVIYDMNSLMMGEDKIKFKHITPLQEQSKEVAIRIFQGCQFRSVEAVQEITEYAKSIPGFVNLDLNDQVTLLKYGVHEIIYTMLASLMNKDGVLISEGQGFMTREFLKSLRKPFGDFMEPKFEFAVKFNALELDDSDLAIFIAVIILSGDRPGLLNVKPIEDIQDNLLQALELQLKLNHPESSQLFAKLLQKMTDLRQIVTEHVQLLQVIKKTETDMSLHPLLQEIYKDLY
In short: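 HEK293 cells plated 1 day ahead in antibiotic-free DMEM, transiently transfected with pBIND-PPARγ plus pG5Luc reporter (25 ng/well each). After 24 h, compounds added at various concentrations for 18 h. Dual firefly/renilla luciferase read-out, firefly normalized to renilla. % activation scaled between no-compound control and reference agonist; EC50 is the mean of three determinations.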

[2] = target: T2, Free fatty acid receptor 1 (Homo sapiens, UniProt O14842); assay: Agonist activity at human FFA1 expressed in CHO cells assessed as increase in intracellular Ca2+ flux after 1 hr by Fluo4-AM dye based FLIPR assay; assay type: functional, cell-based
In short: (§1)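 CHO cells stably expressing human FFA1, seeded 16 h at 37 °C, washed with HBSS, then loaded 1 h at 37 °C with Fluo 4-AM (2.5 μg/mL), 2.5 mmol/L probenecid and 0.1% fatty acid-free BSA. Intracellular Ca2+ flux read by FLIPR after compound addition at various concentrations.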

[3] = target: T3, Peroxisome proliferator-activated receptor alpha (Homo sapiens, UniProt Q07869); assay: Agonist activity at human GAL4 fused PPARalpha-LBD expressed in human HepG2 cells after 18 hrs by luciferase reporter gene assay; assay type: cell-based
T3 sequence (Q07869 whole entry): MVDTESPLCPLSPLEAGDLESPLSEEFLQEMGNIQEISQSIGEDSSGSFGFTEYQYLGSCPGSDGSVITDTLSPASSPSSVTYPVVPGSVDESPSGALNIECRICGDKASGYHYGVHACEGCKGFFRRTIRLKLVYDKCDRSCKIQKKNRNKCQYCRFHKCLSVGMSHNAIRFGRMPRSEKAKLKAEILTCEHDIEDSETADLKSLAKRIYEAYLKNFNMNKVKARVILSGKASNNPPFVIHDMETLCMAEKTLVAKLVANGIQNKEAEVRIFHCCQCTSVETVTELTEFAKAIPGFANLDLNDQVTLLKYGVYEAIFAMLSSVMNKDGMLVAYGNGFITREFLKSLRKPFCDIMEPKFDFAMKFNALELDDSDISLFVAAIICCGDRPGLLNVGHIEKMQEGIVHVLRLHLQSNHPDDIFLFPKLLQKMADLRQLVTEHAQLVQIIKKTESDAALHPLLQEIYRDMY
In short: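 HepG2 cells plated 1 day ahead in antibiotic-free MEM, then run by the same GAL4 protocol: pBIND-PPAR construct plus pG5Luc reporter transfection, 18 h compound exposure at various concentrations. Firefly/renilla luciferase ratio scaled between no-compound and reference-agonist controls. EC50 is the mean of three determinations.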

[4] = target: T4, Peroxisome proliferator-activated receptor delta (Homo sapiens, UniProt Q03181); assay: Agonist activity at human GAL4 fused PPARdelta-LBD expressed in HEK293 cells after 18 hrs by luciferase reporter gene assay; assay type: cell-based
T4 sequence (Q03181 whole entry): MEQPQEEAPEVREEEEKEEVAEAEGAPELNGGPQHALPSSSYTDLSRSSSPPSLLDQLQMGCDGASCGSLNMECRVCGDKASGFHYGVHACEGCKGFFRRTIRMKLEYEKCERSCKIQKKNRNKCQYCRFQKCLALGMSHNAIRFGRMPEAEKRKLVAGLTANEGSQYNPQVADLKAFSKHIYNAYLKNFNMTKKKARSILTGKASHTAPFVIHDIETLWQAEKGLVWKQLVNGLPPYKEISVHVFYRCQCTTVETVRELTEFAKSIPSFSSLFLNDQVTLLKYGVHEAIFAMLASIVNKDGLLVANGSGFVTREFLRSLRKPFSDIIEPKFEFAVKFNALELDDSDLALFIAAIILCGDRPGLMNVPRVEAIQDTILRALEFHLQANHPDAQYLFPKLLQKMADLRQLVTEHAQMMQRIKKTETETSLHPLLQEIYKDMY

[5] = target: T2, Free fatty acid receptor 1; assay: Agonist activity at FFA1 (unknown origin); assay type: functional; in short: as §1
[6] = tested on: Mus musculus; assay: Hypoglycemic activity in ob/ob mouse assessed as decrease in blood glucose AUC (0 to 120 mins) at 40 mg/kg, po bid administered via gavage 30 mins prior to glucose load by OGTT relative to control; assay type: functional; parameters: scale not given: the % may be the effect or the level left
In short: (§2)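 Male ob/ob mice, six weeks old, acclimatized 1 week. Dosed by gavage twice daily for 5 days with 100 or 40 mg/kg, or with 0.5% methylcellulose vehicle. OGTT on days 0 and 5: overnight fast, dose, then oral glucose 3 g/kg 30 min later. Tail-tip blood glucose by strip at −30, 0, 15, 30, 60 and 120 min. n = 6/group, mean ± SD, Student's t test.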

[7] = tested on: Mus musculus; assay: Hypoglycemic activity in ob/ob mouse assessed as decrease in blood glucose AUC (0 to 120 mins) at 40 mg/kg, po bid administered via gavage for 5 days starting at 30 mins prior to glucose load by OGTT relative to control; assay type: functional; parameters: scale not given: the % may be the effect or the level left; in short: as §2
[8] = tested on: Mus musculus; assay: Hypoglycemic activity in ICR mouse assessed as decrease in blood glucose AUC (0 to 120 mins) at 20 mg/kg, po administered 30 mins prior to glucose load by OGTT relative to control; assay type: functional; parameters: scale not given: the % may be the effect or the level left
In short: (§3)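 Male ICR mice (18–22 g), acclimatized 1 week. Single oral dose (10, 30, 100 or 20 mg/kg) in 0.5% carboxymethylcellulose/methylcellulose vehicle, given 30 min before an oral glucose load of 3 g/kg. Blood glucose measured by test strip at −30, 0, 15, 30, 60 and 120 min. AUC0–120 min compared with vehicle.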

[9] = tested on: Mus musculus; assay: Hypoglycemic activity in ob/ob mouse assessed as decrease in blood glucose AUC (0 to 120 mins) at 100 mg/kg, po bid administered via gavage 30 mins prior to glucose load by OGTT relative to control; assay type: functional; parameters: scale not given: the % may be the effect or the level left; in short: as §2
[10] = tested on: Mus musculus; assay: Hypoglycemic activity in ICR mouse assessed as decrease in plasma glucose level administered orally 30 mins prior to glucose load and measured after 120 mins by OGTT; assay type: functional, organism-based; in short: as §3
[11] = tested on: Mus musculus; assay: Hypoglycemic activity in ICR mouse assessed as decrease in blood glucose AUC (0 to 120 mins) at 30 mg/kg, po administered 30 mins prior to glucose load by OGTT relative to control; assay type: functional; parameters: scale not given: the % may be the effect or the level left; in short: as §3
[12] = tested on: Mus musculus; assay: Hypoglycemic activity in ICR mouse assessed as decrease in blood glucose AUC (0 to 120 mins) at 100 mg/kg, po administered 30 mins prior to glucose load by OGTT relative to control; assay type: functional; parameters: scale not given: the % may be the effect or the level left; in short: as §3
[13] = tested on: Mus musculus; assay: Hypoglycemic activity in ob/ob mouse assessed as decrease in blood glucose AUC (0 to 120 mins) at 100 mg/kg, po bid administered via gavage for 5 days starting at 30 mins prior to glucose load by OGTT relative to control; assay type: functional; parameters: scale not given: the % may be the effect or the level left; in short: as §2
[14] = tested on: Mus musculus; assay: Hypoglycemic activity in ICR mouse assessed as decrease in blood glucose AUC (0 to 120 mins) at 10 mg/kg, po administered 30 mins prior to glucose load by OGTT relative to control; assay type: functional; parameters: scale not given: the % may be the effect or the level left; in short: as §3

T2 sequence (O14842 whole entry): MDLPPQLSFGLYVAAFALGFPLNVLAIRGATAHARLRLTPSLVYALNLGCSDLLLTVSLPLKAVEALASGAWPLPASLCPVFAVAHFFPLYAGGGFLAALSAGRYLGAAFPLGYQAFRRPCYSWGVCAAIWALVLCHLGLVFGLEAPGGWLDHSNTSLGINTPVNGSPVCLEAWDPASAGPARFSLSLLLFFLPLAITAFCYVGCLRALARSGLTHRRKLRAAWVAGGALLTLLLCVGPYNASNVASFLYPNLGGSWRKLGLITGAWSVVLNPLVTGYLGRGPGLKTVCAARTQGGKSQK

| SMILES | EC50 [1] [µM] | EC50 [2] [µM] | EC50 [3] [µM] | EC50 [4] [µM] | further results |
| --- | --- | --- | --- | --- | --- |
| Cc1cc(OCCCOc2cccc(Cl)c2)ccc1OCC(=O)O | 1.54 | > 10 | > 10 | 1.73 | – |
| O=C(O)CC1COc2cc(OCCOc3ccccc3)ccc21 (stereo unspecified) | 7.75 | > 10 | > 10 | 7.93 | – |
| CC#C[C@@H](CC(=O)O)c1ccc(OCCCOc2cccc(Cl)c2)cc1 | – | – | – | – | EC50 [5]: 0.01 µM |
| Cc1cc(OCCCS(C)(=O)=O)cc(C)c1-c1cccc(COc2ccc3c(c2)OC[C@H]3CC(=O)O)c1 | – | – | – | – | Activity [6]: 13.1%; Activity [7]: 20.2%; Activity [8]: -26.9% |
| O=C(O)CC1COc2cc(OCCCOc3ccccc3)ccc21 (stereo unspecified) | 5.26 | > 10 | > 10 | 3.26 | – |
| CC(C)(C)c1cccc(OCCCOc2ccc3c(c2)OCC3CC(=O)O)c1 (stereo unspecified) | 1.75 | 3.02 | > 10 | 4.84 | – |
| CC(C)(C)c1cccc(OCCOc2ccc3c(c2)OCC3CC(=O)O)c1 (stereo unspecified) | 2.03 | 3.85 | > 10 | 9.57 | – |
| O=C(O)CC1COc2cc(OCCCOc3cccc(-c4ccccc4)c3)ccc21 (stereo unspecified) | 1.85 | 2.76 | > 10 | 5.49 | – |
| O=C(O)CC1COc2cc(OCCCOc3cccc(Br)c3)ccc21 (stereo unspecified) | 1.67 | 3.45 | > 10 | 2.37 | – |

Further lines, with some results ahead:

| EC50 [1] [µM] | EC50 [2] [µM] | EC50 [3] [µM] | EC50 [4] [µM] | SMILES | further results |
| --- | --- | --- | --- | --- | --- |
| 3.17 | 8.45 | > 10 | 3.35 | O=C(O)COc1ccc(OCCCOc2cccc(Cl)c2)cc1F | – |
| 2.67 | > 10 | > 10 | 2.09 | O=C(O)CC1COc2cc(OCCCOc3ccccc3F)ccc21 (stereo unspecified) | – |
| 1.75 | 3.59 | > 10 | 2.42 | Cc1cccc(OCCCOc2ccc3c(c2)OCC3CC(=O)O)c1 (stereo unspecified) | – |
| > 10 | > 10 | > 10 | > 10 | O=C(O)CS(=O)(=O)c1ccc(OCCCOc2cccc(Cl)c2)cc1 | – |
| 1.92 | 3.28 | > 10 | 4.56 | [2H]C([2H])(Cc1ccc(OCCCOc2cccc(Cl)c2)cc1)C(=O)O | – |
| 1.81 | 7.62 | > 10 | 1.95 | Cc1ccc(OCCCOc2ccc3c(c2)OCC3CC(=O)O)cc1 (stereo unspecified) | – |
| > 10 | > 10 | > 10 | 0.17 | O=C(O)C[C@@H]1CCc2cc(OCCCOc3ccccc3)ccc21 | – |
| 4.56 | > 10 | 5.26 | 1.52 | Cc1cc(OCCCOc2ccc(-c3ccccc3)cc2)ccc1OCC(=O)O | – |
| 1.69 | 3.07 | > 10 | 2.16 | O=C(O)CC1COc2cc(OCCCOc3cccc(Cl)c3)ccc21 (stereo unspecified) | – |
| 1.43 | 2.38 | > 10 | 1.75 | O=C(O)C[C@@H]1COc2cc(OCCCOc3cccc(Cl)c3)ccc21 | Activity [9]: 7.6%; Activity [10]: Dose-dependent effect; Activity [11]: 8.1%; Activity [12]: 18.6%; Activity [13]: 17.3%; Activity [14]: 1.1% |
| 2.02 | > 10 | > 10 | 1.93 | Cc1ccccc1OCCCOc1ccc2c(c1)OCC2CC(=O)O (stereo unspecified) | – |
| 2.97 | 4.26 | 7.31 | 1.98 | O=C(O)CC1COc2cc(OCCCOc3ccc(-c4ccccc4)cc3)ccc21 (stereo unspecified) | – |
